The list is not random: actives were taken first. Their share in the collection is about 3.1%.
CHO parental Ca: ATP-evoked calcium signal inhibitors, parental CHO, primary screen, counter-screen for OX1R antagonist project, cell-based, fluorescence, Fluo-8 calcium dye; parental CHO-K1, ATP-induced calcium, Fluo-8 fluorescence; inhibition, % at 5.6 µM; 330,000 compounds, 0.63% hits; AID 463079, 2010;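 active = inhibition above that plate's mean sample inhibition plus 3 SD, cut at about 26% in these data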;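 note: 0% = ATP-challenged DMSO wells and 100% = DMSO wells without ATP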
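Material – parental CHO cells · Reagent – ATP stimulus · Compound – single nominal dose of 5.6 µM per compound · Detection – Fluo-8 fluorescence · Read-out basis – percent inhibition of calcium signal · Controls – ATP-challenged DMSO wells low, unchallenged DMSO wells high · Repeats – no replicates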
GalR3 antag: GalR3 antagonists in HEK293 cells, primary screen, cell-based, fluorescence readout | Galanin receptor type 3 (Homo sapiens), O60755 | HEK293 GalR3-CNG cAMP membrane potential fluorescence; galR3 body fused to GalR1 C-terminus | inhibition, % at 3 µM | 360,000 compounds, 0.44% hits | AID 651719, 2012;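 active = inhibition above the screen-wide average plus 3 SD, cut at about 13% in these data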;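 note: forskolin and galanin both at EC90 stimulate the cells; cAMP rise reported by CNG channel membrane potential dye signal; 0% = forskolin plus galanin with DMSO and 100% = forskolin alone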
Target sequence (O60755 1-299 limits assumed): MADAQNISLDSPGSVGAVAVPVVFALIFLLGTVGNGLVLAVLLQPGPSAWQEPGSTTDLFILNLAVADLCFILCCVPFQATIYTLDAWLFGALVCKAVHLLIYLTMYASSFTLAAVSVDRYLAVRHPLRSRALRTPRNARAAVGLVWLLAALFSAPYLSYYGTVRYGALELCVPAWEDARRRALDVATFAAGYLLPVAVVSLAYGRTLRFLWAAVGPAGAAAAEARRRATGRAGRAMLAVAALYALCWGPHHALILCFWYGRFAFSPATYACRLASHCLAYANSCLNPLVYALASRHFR
OX1R antag-1: antagonists of human orexin 1 receptor (OX1R) | 330,000 compounds, 1.8% hits | inhibition, % at 6.6 µM | AID 485270, 2010 | Orexin/Hypocretin receptor type 1 (Homo sapiens), O43613 | OX1R-expressing cells, FRET antagonist read-out; in the data active = inhibition mostly above about 38%, no sharp cut-off; inactive = mostly below about 40%;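 note: 0% = agonist challenge alone and 100% = reference antagonist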
OX1R antag-2: OX1R (HCRTR1) antagonists, primary screen, fluorescence, CHO/OX1R cells, Fluo-8 calcium, orexin A; 330,000 compounds, 0.43% hits; AID 434989, 2010; Fluo-8 calcium fluorescence; Orexin/Hypocretin receptor type 1 (Homo sapiens), O43613; inhibition, % at 5 µM;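 active = inhibition above its plate's threshold, mean inhibition of all tested compounds on the plate plus 3 SD, cut at about 37% in these data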;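 note: 0% = orexin A challenge wells and 100% = SB-334867-A antagonist wells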
GPR7 antag: GPR7 receptor antagonists, primary screen, cell-based, fluorescence, single concentration; GPR7-expressing cells, fluorescence antagonist assay; inhibition, % at 4.4 µM; 290,000 compounds, 1.1% hits; in the data active = inhibition above about 16%, passing the limit was not always enough;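 note: cells stimulated with the agonist NPW; 0% = agonist with vehicle and 100% = vehicle without agonist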
Target sequence (P48145 whole entry, looked up): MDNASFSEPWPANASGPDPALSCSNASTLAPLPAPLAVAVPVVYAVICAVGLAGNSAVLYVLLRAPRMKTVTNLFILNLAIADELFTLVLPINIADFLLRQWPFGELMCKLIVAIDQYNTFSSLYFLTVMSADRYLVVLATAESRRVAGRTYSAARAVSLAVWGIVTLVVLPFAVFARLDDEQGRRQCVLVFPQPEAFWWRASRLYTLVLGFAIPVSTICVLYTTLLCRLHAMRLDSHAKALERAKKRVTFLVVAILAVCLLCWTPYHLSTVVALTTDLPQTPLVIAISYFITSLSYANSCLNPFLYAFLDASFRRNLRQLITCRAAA
OX1R HTRF confirm: OX1R (HCRTR1) antagonists, confirmation, cell-based, HTRF; inhibition, % at 6.6 µM; shares compounds with OX1R antag-1; OX1R-expressing cells, HTRF antagonist assay; 1,800 compounds, 49% hits; in the data active = inhibition above about 55%;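 note: CHO cells expressing OX1R stimulated with orexin A at about EC80; 0% = agonist challenge alone and 100% = reference antagonist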
CHO-K1 HTRF cnt: signal inhibition in parental CHO-K1 cells, counter-screen for OX1R antagonist project, cell-based, HTRF. inhibition, % at 6.6 µM. HTRF counterscreen. 1,800 compounds, 48% hits. shares compounds with OX1R antag-1. AID 493232, 2011; in the data active = inhibition above about 17%;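 note: 0% = agonist challenge with vehicle and 100% = vehicle alone without agonist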
The depositor's hits bear a star; . = not tested or not shown.

SMILES	CHO parental Ca	GalR3 antag	OX1R antag-1	OX1R antag-2	GPR7 antag	OX1R HTRF confirm	CHO-K1 HTRF cnt
COc1ccc(/C=N/Nc2ccc([N+](=O)[O-])cc2)cc1Cn1cc([N+](=O)[O-])cn1	-9.9	0.7	35.2	-2.3	6.5	.	.
Oc1nc(Nc2ccc(F)cc2)sc1/C=C1\C=Nc2ccccc21	1.9	-7.8	93.4*	22.9	6.2	23.4	-0.5
CC(=O)Nc1cccc(-c2nc3ccccc3o2)c1	-11.3	-8.8	80.2*	24.6	-6.7	65.9*	1.3
COc1cc(C(O)c2nc(-c3ccc(F)c(Cl)c3)cs2)ccc1F (configuration not stated)	.	-6.9	.	.	.	.	.
Cc1ccc(S(=O)(=O)N2[C@@H](c3ccccc3)C(C(=O)O)=CC[C@H]2c2ccc(Cl)cc2)cc1	-11.6	-6.4	77.9*	14.2	.	53.4	0.9
Cn1ccnc1Sc1cc(NCCCO)c([N+](=O)[O-])c2nonc12	8.4	10.2	83.4*	-0.2	0.8	51.2	78.2*
N#CC(C#N)=Cc1ccccc1OCc1ccccc1	-4.4	.	54.5	-5.0	1.8	.	.
CSc1ccc(Cn2c(C)c(C(=O)NCCC#N)sc2=O)cc1	.	2.5	.	.	.	.	.
CCCc1cc(=O)oc2c3c(cc(OCC(=O)N[C@@H](C)C(=O)O)c12)OC(C)(C)CC3	-4.4	-10.5	8.0	-16.0	-2.7	.	.
C#CCNC(=O)C[C@@H]1C[C@@]2(C(=O)OC)CCCCC=C2N(CCc2ccc(OC)c(OC)c2)C1=O	.	0.6	.	.	.	.	.
O=C(O)/C=C/C(=O)Nc1ccc2c(c1)C(=O)c1ccccc1C2=O	-4.7	-4.4	82.7*	-2.9	-12.7	41.0	49.9*
COc1ccc(-c2cc(NC(=O)Cc3c(C)[nH]c4ccccc34)ccc2Nc2cccnc2)cc1F	.	-2.8	.	.	.	.	.
CN(CCO)c1ccc([N+](=O)[O-])cc1C(=O)O	2.3	-1.7	80.4*	0.9	-13.2	21.4	25.1*
COc1ccc([C@@H]2CC=C(C(=O)O)[C@H](c3cccc(Cl)c3)N2S(=O)(=O)c2ccccc2C)cc1	-18.7	-1.3	88.4*	14.4	.	91.4*	-0.5
N#Cc1cc2c(=O)n3ccccc3nc2n(Cc2ccco2)c1=NC(=O)c1ccco1	-10.6	0.0	77.1*	-15.7	-10.6	47.1	42.5*
C[C@H](CO)N1C[C@H](C)[C@@H](CN(C)S(C)(=O)=O)Oc2ccc(N(C)C)cc2C1=O	7.8	0.0	8.5	-18.4	.	.	.
Cc1c(NC(=O)C(C)OC(=O)c2cc(-c3cccc4ccccc34)nc3ccccc23)c(=O)n(-c2ccccc2)n1C (configuration not stated)	-16.8	-4.9	19.1	-21.9	-7.5	.	.
Cc1cccn2cc(-c3cccc(NC(=O)c4cccs4)c3)nc12	-23.5	-6.0	111.1*	-4.3	2.9	92.8*	-0.8
Cc1cc(O)ccc1NC(=O)CCN1C(=O)c2ccc([N+](=O)[O-])cc2C1=O	6.2	-2.1	150.7*	5.8	-2.7	68.8*	74.2*
O=C(C1CCN(S(=O)(=O)c2cccc3nsnc23)CC1)N1CCc2ccccc21	-17.4	-3.6	24.7	-13.8	-5.4	.	.
COc1ccc(C(=O)Nc2nnc([C@@H]3C[C@H](O)[C@@H](CO)O3)s2)cc1	.	-3.6	.	.	.	.	.
COc1cc(OC)cc(C(=O)Nc2cccc3cccnc23)c1	-12.2	-6.8	80.7*	-2.8	4.7	75.2*	6.5
O=C(Nc1csc([N+](=O)[O-])c1)Nc1c(Cl)cccc1Cl	-6.5	-3.7	23.4	-6.6	11.1	.	.
O=C1CC(O)C(Cc2ccccc2)N1 (configuration not stated)	.	-4.3	.	.	.	.	.
CC(C)N(Cc1nc(-c2ccccc2)no1)C(=O)Cc1ccccc1	-14.5	.	78.2*	9.6	0.2	51.9	-14.9
SMILES	CHO parental Ca	GalR3 antag	OX1R antag-1	OX1R antag-2	GPR7 antag	OX1R HTRF confirm	CHO-K1 HTRF cnt
O=C(/C=C/[C@H]1O[C@@H](n2ccc(=O)[nH]c2=O)[C@H](O)[C@@H]1O)NCCN1CCCCC1	.	-3.5	.	.	.	.	.
CCCC(C)(C)C(=O)N1CCC1(C)C(=O)Nc1ccc(OC)c(OC)c1 (configuration not stated)	.	-6.0	.	.	.	.	.
Cc1ccc(NC(=O)COc2ccc(C(=O)c3ccccc3)cc2)c(O)c1	12.9	3.6	24.3	6.2	-7.9	.	.
Cc1ccc2c(CN(C)Cc3cccc(Cl)c3)cc(=O)oc2c1C	-9.1	-11.8	1.0	-11.7	8.0	.	.
O=[N+]([O-])c1cccc(/C=C/c2nc3ccc([N+](=O)[O-])cc3[nH]2)c1	19.0	-2.4	101.6*	16.6	19.1	21.4	1.2
O=C(Nc1cccc(-c2nnc(-c3ccccc3)o2)c1)c1ccc(Br)o1	-11.1	-8.6	87.0*	31.3	-7.4	51.6	10.3
CC(=O)Nc1ccc(N/C(N)=N/c2nc(C)cc(C)n2)cc1	-14.9	1.8	8.2	-18.4	-4.6	.	.
COc1cc(C(=S)N2CCCC2)ccc1OS(=O)(=O)c1ccc(NC(C)=O)cc1	-9.8	-1.7	12.3	-36.0	10.2	.	.
O=C(/C=C1\NC2(CCCC2)Cc2ccccc21)C(=O)N/N=C/c1ccccc1O	-26.5	0.8	82.1*	-10.8	4.0	47.4	4.9
COc1cc(C(=O)Nc2cccc3cccnc23)cc(OC)c1OC	-27.2	-2.8	25.9	-37.8	3.2	.	.
COC(=O)c1sccc1NC(=O)c1ccc(OC)cc1	-14.1	-6.1	89.4*	4.2	12.3	68.4*	4.8
CC(C)NC(=O)C1(C)CCN1C(=O)c1ccc2c(c1)OCO2 (configuration not stated)	.	-7.1	.	.	.	.	.
O=C(c1ccco1)N1CCN(S(=O)(=O)c2ccc(C3CCCCC3)cc2)CC1	-0.7	-3.6	14.4	-26.7	-11.1	.	.
Cc1nc2ccccc2c2oc(C(=O)Nc3ccc4c(c3)OCCO4)cc12	-24.1	7.7	95.3*	-8.3	-16.9	89.0*	7.1
CC(NS(=O)(=O)c1ccc([N+](=O)[O-])cc1)C(=O)NN (configuration not stated)	-6.5	-7.3	84.8*	-14.4	-6.7	28.3	48.2*
CSc1ccc(CN2CCC2(C)C(=O)Nc2cnc3ccccc3c2)cc1 (configuration not stated)	.	-9.3	.	.	.	.	.
NS(=O)(=O)c1ccc(NN=C2CCN(Cc3ccccc3)CC2)c([N+](=O)[O-])c1	-2.7	-4.0	82.7*	8.0	-11.0	19.0	7.3
O=C(Cc1ccccc1)N/N=C/C=C/c1ccccc1[N+](=O)[O-]	-14.3	-1.4	9.8	4.5	-9.3	.	.
